Assay results: PMC3919449 (Chemistry & biology, 2013)

Legend:
BE(2)-C cells [1] = experiment: GE-HTS neuroblastoma differentiation signature in BE; format: cell-based; details: for induction of the differentiation signature (differentiation score): two days of treatment
In short: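 In BE(2)-C cells with 2 nM cisRA as differentiation enhancer, test compound applied at eight concentrations in duplicate for 2 days. Controls were 1 μM cisRA (positive) and DMSO (negative), plus a cisRA dose-response plate per run. GE-HTS gave the differentiation score. AUC: cubic natural spline at 50 points over log dose, trapezoid areas against the mean DMSO score, divided by log-concentration range.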

SH-SY5Y = experiment: GE-HTS neuroblastoma differentiation signature in SH-SY5Y; format: cell-based; details: second cell line
[2] = system: Kelly, LAN-1, BE(2)-C, and SH-SY5Y; experiment: GE-HTS differentiation signature in four neuroblastoma cell lines; format: cell-based; details: two day and five day time points
In short: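 Cells grown in DMEM with 10% FBS and 1% penicillin-streptomycin with glutamine, then exposed to the test compound over a concentration range for 2 or 5 days. Read-out is GE-HTS: ligation-mediated amplification with fluorescent bead detection of 59 signature genes. Differentiation score is the signature-gene expression divided by mean control-gene expression, summed with weights/signs from cisRA vs DMSO controls. Four replicates; one-way ANOVA with Bonferroni versus DMSO.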

[3] = system: histone H3 acetylation in BE(2)-C cells; experiment: Immunoblot for acetylated histone H3; format: cell-based; details: six hours of treatment
In short: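 BE(2)-C cells exposed to the test compound or DMSO for six hours; nuclear extracts then immunoblotted for acetylated histone H3.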

HDACs 4-9 = experiment: HDAC activity assay, other HDACs; format: biochemical; details: HDACs 4-9, same concentration range
In short: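 Recombinant full-length HDAC preincubated 3 h with test compound, then fluorogenic substrate at Km: MAZ1600 for HDAC6 (9 μM); MAZ1675 for HDAC4 (10 μM), 5 (40 μM), 7 (22 μM), 8 (282 μM), 9 (26 μM). Trypsin-coupled AMC release read every 5 min; linear-range rate normalized to DMSO (<0.5%); IC50 by unconstrained logistic regression.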

[4] = system: Kelly, LAN-1, BE(2)-C, and SH-SY5Y; experiment: ATP-based viability; details: four neuroblastoma cell lines, five days of treatment
In short: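 Kelly, LAN-1, BE(2)-C and SH-SY5Y grown in DMEM with 10% FBS and 1% penicillin-streptomycin with glutamine, identity confirmed by STR profiling. Cells exposed to test compound over a 9-point concentration range for five days; viability read by ATP luminescence (CellTiter Glo) per manufacturer's instructions.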

BE(2)-C cells [5] = experiment: NF-M immunofluorescence, morphologic changes; format: cell-based; details: NF-M labeling
In short: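 BE(2)-C cells treated in duplicate with DMSO vehicle or the test compound for 72 h. Cells washed, fixed in 4% formaldehyde and permeabilized with 0.2% Triton X-100. Stained with monoclonal anti-NF-M and an Alexa Fluor 568 secondary. Mounted in antifade with DAPI counterstain; neurite projections examined.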

| Structure (SMILES) | induction of the differentiation signature (differentiation score) (BE(2)-C cells [1]) | also measured |
| --- | --- | --- |
| CC1=C(/C=C/C(C)=C/C=C/C(C)=C/C(=O)O)C(C)(C)CCC1 [ATRA, all-trans retinoic acid] | induce the differentiation signature in a dose-dependent manner | – |
| C[C@H](CO)N1C[C@H](C)[C@H](CN(C)Cc2ccc(C(=O)Nc3ccccc3N)cc2)Oc2c(cccc2N(C)C)C1=O [BRD6332] | greatly dampened differentiation activity | – |
| C[C@H](CO)N1C[C@H](C)[C@H](CN(C)Cc2ccc(C(=O)Nc3ccccc3N)cc2)Oc2ccc(N(C)C)cc2C1=O [BRD6819] | induced the differentiation signature in a manner similar to BRD8430 | induction of the differentiation signature (SH-SY5Y): confirmed to induce the differentiation signature |
| C[C@H](CO)N1C[C@H](C)[C@H](CN(C)Cc2ccc(C(=O)Nc3ccccc3N)cc2)Oc2ccc(N(C)C)cc2CC1=O [BRD8430] | significantly inducing the signature at all eight concentrations tested | induction of the differentiation signature [2]: induce the differentiation signature in a concentration-dependent manner; histone H3 acetylation [3]: increased histone H3 acetylation in a concentration-dependent manner; induction of the differentiation signature (SH-SY5Y): confirmed to induce the differentiation signature; IC50 for inhibition of the other HDACs (HDACs 4-9): not able to determine IC50 values; viability [4]: reduced the viability; AUC of the differentiation score across eight concentrations (BE(2)-C cells [1]; two days, eight concentrations): highest AUC value of the 32 compounds evaluated; morphologic changes consistent with differentiation (BE(2)-C cells [5]): induced morphologic changes, including neurite outgrowth |
| CC(=O)Nc1ccc(C(=O)Nc2ccccc2N)cc1 [CI-994] | significantly induced differentiation at multiple concentrations | – |
| Nc1ccccc1NC(=O)c1ccc(CNC(=O)OCc2cccnc2)cc1 [MS-275] | significantly induced differentiation at multiple concentrations | – |
| O=C(CCCCCCC(=O)Nc1ccccc1)NO [Vorinostat, vorinostat] | significantly induced differentiation at multiple concentrations | – |
| CC1=C(/C=C/C(C)=C/C=C/C(C)=C\C(=O)O)C(C)(C)CCC1 [cisRA, 13-cis retinoic acid] | induce the differentiation signature in a dose-dependent manner | – |
